# Screening data deposited in PubChem by several laboratories.
# Rpn11 block = Rpn11 (human) deubiquitinase inhibition | O00487 | human 26S proteasome, Ub4-pepOG fluorescence polarization; 20S core pre-blocked with epoxomicin | inhibition, % at 20 µM | actives 0.59% (n = 360,000) | AID 588493;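 active means inhibition at 20 µM, scaled to each plate's controls, above about 33%, limit read from the data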
# HNF4A DNA FP = change in binding of human HNF4 alpha to DNA | HNF4a-FITC DNA binding, fluorescence polarization, 1 h | actives 0.3% (n = 360,000) | activity change, % at 10 µM | P41235 | AID 1224865; in the data active means activity change above about 30%, passing the limit was not always enough
# IDE cell inh = inhibitors of human insulin-degrading enzyme in cells. inhibition, % at 5.59 µM. actives 0.41% (n = 320,000). HEK cells, FAbetaB cleavage, fluorescence polarization. P14735;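 active means percent inhibition above the average of all tested compounds plus 3 SD, set per screening campaign, cut at about 16% in these data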;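 further: IDE supplied by intact live HEK cells; FP after avidin binding of uncleaved biotin substrate so inhibition keeps polarization high; 0% = DMSO wells and 100% = 60 µM reference IDE inhibitor Ii1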
# IDE cell activ = activators of human insulin-degrading enzyme in cells; activation, % at 5.96 µM; P14735; AID 493087; HEK cells, FAbeta-B cleavage, fluorescence polarization; 0% vehicle, 100% cell-free pure enzyme wells; actives 0.073% (n = 340,000);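 active means activation above the mean of all tested compounds plus 3 SD, set per screening campaign, cut at about 17% in these data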
# CSN deneddyl inh = CSN deneddylation inhibition | inhibition, % at 12.5 µM | Purified CSN, SCF-Nedd8-OG deneddylation, fluorescence polarization | actives 0.38% (n = 360,000) | AID 651999 | Q92905;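 active means pattern-corrected inhibition above about 35%, with an unprinted fluorescence ratio check between 0.5 and 1.5, limit read from the data, passing the limit was not always enough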;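 further: 0% = enzyme with substrate and 100% = substrate without enzyme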
# Target sequence (Q92905 whole entry, looked up, one chain of several): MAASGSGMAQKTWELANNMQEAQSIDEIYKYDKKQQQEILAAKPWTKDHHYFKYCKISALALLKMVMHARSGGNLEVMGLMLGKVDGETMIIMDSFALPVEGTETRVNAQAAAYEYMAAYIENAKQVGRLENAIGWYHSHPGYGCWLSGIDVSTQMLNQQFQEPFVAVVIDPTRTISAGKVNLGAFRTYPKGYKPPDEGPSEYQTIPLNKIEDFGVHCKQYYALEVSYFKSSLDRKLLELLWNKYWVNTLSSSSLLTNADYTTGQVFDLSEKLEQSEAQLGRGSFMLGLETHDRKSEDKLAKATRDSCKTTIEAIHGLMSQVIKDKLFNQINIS
#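 Material: purified human Csn5 enzyme expressed in HEK293T cells / Medium: Tris buffer pH 7.5, NaCl, DTT, Tween-20, trehalose, ovalbumin / Compound dosing: 12.5 µM single point / Schedule: 90 min incubation of compound, enzyme and substrate at room temperature / Signal: fluorescence polarization of the substrate / Control set: no-enzyme wells high, enzyme-with-substrate wells low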
# TPT1 inh = C. albicans TPT1 enzyme inhibition. recombinant caTPT1, FP RNA substrate dephosphorylation. inhibition, % at 5 µM. actives 0.81% (n = 300,000). AID 1962;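 active means inhibition above the mean of all tested compounds plus 3 SD, set per screening campaign, cut at about 24% in these data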;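 further: plate controls were DMSO alone for no effect and ferristatin control at 100 nM for full effect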
# Rpn11 confirm = Rpn11 inhibition confirmation, single concentration; purified human 26S proteasome, Ub4-pepOG fluorescence polarization; proteasome pretreated with epoxomicin; shares compounds with Rpn11 block; inhibition, % at 20 µM; AID 602318; actives 29% (n = 1,900)
# MMP-2 inh = blocks human MMP-2, flagging nonselective RPN11 hits; actives 4% (n = 1,900); shares compounds with Rpn11 block; recombinant MMP-2, FRET peptide cleavage fluorescence; inhibition, % at 20 µM;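 further: human MMP-2 activated beforehand with APMA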
# Thrombin FP = thrombin (bovine) inhibition counter-screen; shares compounds with Rpn11 block; inhibition, % at 20 µM; bovine thrombin cleavage of Ub4-pepOG, fluorescence polarization; actives 13% (n = 1,900);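 active means mean inhibition at least 40% at 20 µM, or signal 3 deviations below plate average, so some actives read negative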;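 further: plate controls were thrombin with DMSO for no effect and buffer wells lacking thrombin for full effect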
# Active calls of the source: *; i = inactive; . = no result given; ! = not active in a repeat. Shown are actives, neighbours in structure and some others; about 1.7% of the full set was active somewhere. Unless noted, no stated cut-off is given here; in the data, active means inhibition above about 40%; inactive means the rest.
SMILES,Rpn11 block,HNF4A DNA FP,IDE cell inh,IDE cell activ,CSN deneddyl inh,TPT1 inh,Rpn11 confirm,MMP-2 inh,Thrombin FP
O=c1c2ccccc2nc(/C=C/c2ccccc2)n1-c1ccccc1O,0,4,-3,4,-3,-2,.,.,.
O=C1CC(=O)N(c2ccc(Cl)cc2)C(=O)N1,19,12,-1,-1,14,14,.,.,.
CC(C)c1ccc(N2C(=O)CC(=O)NC2=O)cc1,37*,10,3,2,7,20,15,3,4
O=c1c2ccccc2nc(/C=C/c2ccc(O)cc2)n1-c1ccccc1O,39*,3,34*,-32,3,6,13,-17,7
CCN(CC)P(=O)(NC(=O)C(Cl)(Cl)Cl)N(CC)CC.[Cl-].[Cl-].[Cl-].[Nd+3],63*,53*!,5,-3,104*!,2,6,-9,-27
CCCCn1c(NC(=O)c2ccc(Br)o2)c(C(=O)OCC)c2nc3ccccc3nc21,36,0,3,-7,21,11,.,.,.
CC(=O)OCC12CC(OC(=O)CC(C)C)C(C)=CC1OC1C(O)C(OC(C)=O)C2(C)C12CO2 (stereo unspecified),6,-6,.,0,-1,.,.,.,.
N#CC1c2ccccc2-n2nncc2CN1Cc1cc(Cl)cc(Cl)c1 (stereo unspecified),8,2,.,-12,4,.,.,.,.
COC1CCC(OC2CC(C3(C)CCC4(CC(O)C(C)C(C(C)/C=C(\C)C(=O)C(C)CC(C)C(=O)O)O4)O3)OC3(OC(C4OC(O)(CO)C(C)CC4C)CC3C)C2C)OC1C (stereo unspecified),-4,1,.,2,3,.,.,.,.
O=C1NC(=O)N(c2ccc(F)cc2)C(=O)/C1=C/c1ccsc1,4,1,8,2,10,16,.,.,.
Cc1ccc(N2C(=O)NC(=O)/C(=C/c3ccoc3)C2=O)cc1,150*,-28,.,-27,88*,.,144*,32,23
O=c1[nH]c(=S)n(Cc2ccc(F)cc2)c(O)c1C=NCc1ccc2c(c1)OCO2,32*,0,2,2,3,0,-13,-9,-18
c1coc(CN2Cc3ccccc3-n3nncc3C2)c1,2,-3,.,.,5,.,.,.,.
CC1C(=O)CC2(C(C)C)CC12 (stereo unspecified),-2,4,.,.,-1,.,.,.,.
O=C(NCC1=C(c2ccc3ccccc3c2)C[C@@H]2CC[C@H]1N2Cc1ccco1)c1ccc([N+](=O)[O-])cc1,-7,-3,.,.,5,.,.,.,.
CCN(CC)c1ccc(/C=C2/C(=O)NC(=O)N(CC3CCCO3)C2=O)cc1 (stereo unspecified),-41,-1,6,-4,-8,-12,.,.,.
Cc1ccccc1-n1c(O)c(/C=C2/C(c3ccccc3)=Nc3ccccc32)c(=O)[nH]c1=O,41*,3,9,2,-4,6,35,10,25
CNC(=O)Oc1ccc2c(c1)C(=O)c1ccccc1CO2,100*,0,5,7,-3,-2,-14,-47,-5
C[C@]12CCC3C(CC[C@H]4C[C@H](O)CC[C@]34C)C1C[C@@H](O)[C@H]2O (stereo partly specified),-6,3,.,.,6,.,.,.,.
O=C(N/N=C/c1c(O)n(CCc2ccccc2)c(=O)[nH]c1=O)c1ccccc1,45*,17,14,.,10,15,30,-34,-96
O=c1[nH]c(=O)n(-c2ccc(F)cc2)c(O)c1C=Nc1ccccc1N1CCCC1,61*,58*,3,0,16,1,16,29,-52
